Read-outs that look alike come from different tables or passages of the source.
Columns and labels:
[1] = system: CFA-induced nociceptive hypersensitivity in rats; test: CFA-induced inflammatory pain model, von Frey mechanical nociception; type: in vivo, Sprague-Dawley rats; details: i.p.; for duration of effect in CFA model: 65 and 66 at 17.8 mg/kg, 2 at 32 mg/kg
[2] = system: CCI-induced mechanical allodynia in rats; test: Chronic constriction injury; type: in vivo, Sprague-Dawley rats; details: i.p., 32 mg/kg
LPA5 [3] = details: cAMP assay ref 31; cited from earlier work
hLPA5 [4] = target: T1, hLPA5 (Homo sapiens, UniProt Q9H1C0); test: LPA5 calcium mobilization assay; type: cell-based; details: for fold less potent than 2: in both calcium mobilization and cAMP assays; for IC50, nM: RH7777-hLPA5 cells, against EC80 (30 nM) of hexadecyl LPA 16:0, mean ± SEM
Outline: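 RH7777-hLPA5 cells were plated on poly-D-lysine at 20,000 cells/well in 0.2% FBS medium for 18–20 h at 37 °C. They were loaded 45 min with Calcium 5 dye in HBSS, 20 mM HEPES and 2.5 mM probenecid, pH 7.4. Eight test-compound concentrations were pre-incubated for 15 min at 37 °C, then hexadecyl LPA 16:0 EC80 (30 nM) was added at 10 s. Fluorescence (485/525 nm) was read every 1 s for 90 s. IC50 came from a three-parameter logistic fit of RFU. Duplicate determinations; two or at least three independent experiments.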

LPA5 [5] = details: SAR study of Kawamoto et al. ref 32; cited from earlier work
hLPA5 [6] = target: T1, hLPA5; test: LPA5 TR-FRET Lance Ultra cAMP assay; type: cell-based; details: for fold less potent than 2: cAMP assay
[7] = Metabolic stability in rat liver microsomes; type: in vitro ADME; details: pH 7.4
Outline: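 Rat liver microsomes (0.5 mg/mL protein) were used in 100 mM potassium phosphate, pH 7.4, at 37 °C, with NADPH at 1 mM final. Samples were taken at 0, 5, 15, 30 and 45 min and quenched 1:1 in cold acetonitrile containing labetalol and glyburide. Parent was measured by LC-MS/MS, and half-life and in vitro clearance were calculated. Two independent experiments in duplicate.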

[8] = system: >50 GPCRs (NIMH Psychoactive Drug Screening Program panel); test: NIMH PDSP radioligand binding panel; details: < 50% inhibition at 10 μM or pKi ≤ 6
P-glycoprotein (MDR1) = test: Bidirectional MDCK-MDR1 permeability; type: in vitro ADME; details: dog, MDCK-MDR1, pH 7.4
Outline: (§1)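 MDCK-mdr1 cells (passage 5) were grown on polycarbonate Transwell supports for 3 days and rinsed with warm HBSS. They were pre-incubated 30 min at 37 °C in HBSS with 10 mM HEPES and 0.25% BSA, pH 7.4, then TEER was measured. Test compound at 10 μM went to the apical donor (A-to-B) or basolateral donor (B-to-A) side, at 37 °C with light agitation. Receiver was sampled at 30, 60 and 90 min and analysed by LC-MS/MS. Papp came from dQ/dt, area 1.12 cm2 and initial donor concentration. Atenolol and propranolol were references.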

MDCK-mdr1 cells = test: Bidirectional MDCK-MDR1 permeability; type: in vitro ADME; details: MDCK-MDR1 Transwell, 10 μM
Outline: as §1

[9] = Bidirectional MDCK-MDR1 permeability; type: in vitro ADME; details: dog, MDCK-MDR1, pH 7.4, Papp (B-to-A), MDCK-MDR1 Transwell, 10 μM
Outline: as §1

LPA1–LPA4 receptors = test: LPA1–LPA3 calcium mobilization; type: cell-based; details: 10 μM in Ca2+ for LPA1–LPA3 and cAMP for LPA4
Outline: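 Selectivity was tested with test compound at 10 μM. LPA1–LPA3 calcium mobilization was run externally in CHO cells over-expressing each receptor, under the provider's protocols. LPA4 was a TR-FRET cAMP assay in LPA4-overexpressing CHO cells, following the LPA5 cAMP method but against 250 nM hexadecyl LPA 16:0 (EC80).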

LPA5 [10] = details: read-out: IC50, binding to [^3H]LPA; literature value ref 8; cited from earlier work

T1 sequence (Q9H1C0 whole entry): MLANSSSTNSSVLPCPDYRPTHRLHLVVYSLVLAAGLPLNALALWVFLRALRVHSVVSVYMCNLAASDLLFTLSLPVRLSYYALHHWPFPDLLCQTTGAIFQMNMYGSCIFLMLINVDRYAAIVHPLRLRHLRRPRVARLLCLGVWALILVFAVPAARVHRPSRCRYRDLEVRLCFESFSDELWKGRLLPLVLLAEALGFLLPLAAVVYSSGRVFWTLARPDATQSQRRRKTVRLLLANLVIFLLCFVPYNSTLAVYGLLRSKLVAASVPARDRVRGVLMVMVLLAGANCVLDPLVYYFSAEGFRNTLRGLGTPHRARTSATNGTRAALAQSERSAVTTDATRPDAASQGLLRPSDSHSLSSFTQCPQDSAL

For COc1cc2c(C(=O)N3CCCCC3)cn(-c3noc4ccc(C)cc34)c(=O)c2cc1OC [Compound 2, 6,7-Dimethoxy-2-(5-methylbenzo[d]isoxazol-3-yl)-4-(piperidine-1-carbonyl)isoquinolin-1(2H)-o-ne, reference compound], the “effect on CFA-induced nociceptive hypersensitivity” value ([1]; 32 mg/kg) was “did not fully reverse the nociceptive hypersensitivity”, the “duration of effect in CFA model” value [1] was ~ 2 h and the “antinociceptive effect in CCI model” value [2] was “full antinociceptive effects”. For the same compound, the IC50 (LPA5 [3]) was 38 nM.
For CCN1CCc2ccc(-n3cc(C(=O)N4CCC(F)CC4)c4cc(OC)c(OC)cc4c3=O)cc21 [Compound 3, 2-(1-Ethylindolin-6-yl)-4-(4-fluoropiperidine-1-carbonyl)-6,7-dimethoxyisoquinolin-1(2H)-one, reference compound], the “fold less potent than 2” value (hLPA5 [4]) is listed as 2–3 fold and the IC50 (LPA5 [5]) is listed as 120 nM.
For COc1cc2c(C(=O)N(C)C)cn(-c3cccc(N(C)C)c3)c(=O)c2cc1OC [Compound 10, 2-(3-(Dimethylamino)phenyl)-6,7-dimethoxy-N,N-dimethyl-1-oxo-1,2-dihydroisoquinoline-4-car-boxamide], the “IC50, nM” value (hLPA5 [4]) was “inactive”.
With COc1cc2c(C(=O)N(C)Cc3ccncc3)cn(-c3cccc(N(C)C)c3)c(=O)c2cc1OC [Compound 11, 2-(3-(Dimethylamino)phenyl)-6,7-dimethoxy-N-methyl-1-oxo-N-(pyridin-4-ylmethyl)-1,2-dihydr-oisoquinoline-4-carboxamide] the “IC50, nM” value (hLPA5 [4]) was “inactive”.
For COc1cc2c(C(=O)N3CCC3)cn(-c3cccc(N(C)C)c3)c(=O)c2cc1OC [Compound 13, 4-(Azetidine-1-carbonyl)-2-(3-(dimethylamino)phenyl)-6,7-dimethoxyisoquinolin-1(2H)-one], the “IC50, nM” value (hLPA5 [4]) was “inactive”.
With COc1cc2c(C(=O)N3CCCC3)cn(-c3cccc(N(C)C)c3)c(=O)c2cc1OC [Compound 14, 2-(3-(Dimethylamino)phenyl)-6,7-dimethoxy-4-(pyrrolidine-1-carbonyl)isoquinolin-1(2H)-one] the “IC50, nM” value (hLPA5 [4]) was “inactive”.
For COc1cc2c(C(=O)N3CCC(F)CC3)cn(-c3cccc(N(C)C)c3)c(=O)c2cc1OC [Compound 23, 2-(3-(Dimethylamino)phenyl)-4-(4-fluoropiperidine-1-carbonyl)-6,7-dimethoxyisoquinolin-1(2H-)-one], the “fold less potent than 2” value (hLPA5 [6]) was 4 – 10 fold.
With COc1cc2c(C(=O)N3CCC(C#N)CC3)cn(-c3cccc(N(C)C)c3)c(=O)c2cc1OC [Compound 24, 1-(2-(3-(Dimethylamino)phenyl)-6,7-dimethoxy-1-oxo-1,2-dihydroisoquinoline-4-carbonyl)piper-idine-4-carbonitrile] the IC50 (hLPA5 [6]) was 2100 ± 300 nM and the “fold less potent than 2” value (hLPA5 [6]) was 4 – 10 fold.
With C#CC1CCN(C(=O)c2cn(-c3cccc(N(C)C)c3)c(=O)c3cc(OC)c(OC)cc23)CC1 [Compound 26, 2-(3-(Dimethylamino)phenyl)-4-(4-ethynylpiperidine-1-carbonyl)-6,7-dimethoxyisoquinolin-1(2-H)-one] the IC50 (hLPA5 [6]) was 890 ± 100 nM, the “fold less potent than 2” value (hLPA5 [6]) was 4 – 10 fold and the “fold more potent than the unsubstituted piperidine 15” value (hLPA5 [4]; calcium assay) was ~ 2 fold.
In the case of CN(C)c1cccc(-n2cc(C(=O)N3CCC(F)CC3)c3ccccc3c2=O)c1 [Compound 34, 2-(3-(Dimethylamino)phenyl)-4-(4-fluoropiperidine-1-carbonyl)isoquinolin-1(2H)-one], the “IC50, nM” value (hLPA5 [4]) is reported as “total loss of potency”.
In the case of COc1cc2c(=O)n(-c3cccc(N(C)C)c3)cc(C(=O)N3CCC(F)CC3)c2cc1OCc1cccc2ccccc12 [Compound 44, 2-(3-(Dimethylamino)phenyl)-4-(4-fluoropiperidine-1-carbonyl)-7-methoxy-6-(naphthalen-1-ylm-ethoxy)isoquinolin-1(2H)-one], the “IC50, nM” value (hLPA5 [4]) is reported as “total loss of activity”.
With COc1cc2c(=O)n(-c3cccc(N(C)C)c3)cc(C(=O)N3CCC(F)CC3)c2cc1OCc1ccccn1 [Compound 45, 2-(3-(Dimethylamino)phenyl)-4-(4-fluoropiperidine-1-carbonyl)-7-methoxy-6-(pyridin-2-ylmeth-oxy)isoquinolin-1(2H)-one] the “IC50, nM” value (hLPA5 [4]) was “total loss of activity”.
In the case of COc1cc2c(C(=O)N3CCCCC3)cn(-c3cccc(C(N)=O)c3)c(=O)c2cc1OC [Compound 50, 3-(6,7-Dimethoxy-1-oxo-4-(piperidine-1-carbonyl)isoquinolin-2(1H)-yl)benzamide], the “IC50, nM” value (hLPA5 [4]) is reported as “completely inactive”.
For COc1cc2c(C(=O)N3CCCCC3)cn(-c3cccc(C(=O)N(C)C)c3)c(=O)c2cc1OC [Compound 51, 3-(6,7-Dimethoxy-1-oxo-4-(piperidine-1-carbonyl)isoquinolin-2(1H)-yl)-N,N-dimethylbenzamide], the “IC50, nM” value (hLPA5 [4]) was “completely inactive”.
With COc1cc2c(C(=O)N3CCCCC3)cn(-c3ccc4occ(C)c4c3)c(=O)c2cc1OC [Compound 56, 6,7-Dimethoxy-2-(3-methylbenzofuran-5-yl)-4-(piperidine-1-carbonyl)isoquinolin-1(2H)-one] the “potency difference between cAMP and calcium mobilization assays” value (hLPA5 [6]) was 3.9 fold.
With COc1cc2c(C(=O)N3CCCCC3)cn(-c3ccc4ccn(C)c4c3)c(=O)c2cc1OC [Compound 58, 6,7-Dimethoxy-2-(1-methyl-1H-indol-6-yl)-4-(piperidine-1-carbonyl)isoquinolin-1(2H)-one] the “potency difference between cAMP and calcium mobilization assays” value (hLPA5 [6]) was 7.2 fold.
In the case of COc1cc2c(C(=O)N3CCC(F)CC3)cn(-c3ccc4occ(C)c4c3)c(=O)c2cc1OC [Compound 64, 4-(4-Fluoropiperidine-1-carbonyl)-6,7-dimethoxy-2-(3-methylbenzofuran-5-yl)isoquinolin-1(2H)-one], the “fold less potent than 3 and 66” value (hLPA5 [4]; calcium assay) is reported as ~ 4 fold.
With COc1cc2c(C(=O)N3CCC(F)CC3)cn(-c3ccc4scc(C)c4c3)c(=O)c2cc1OC [Compound 65, 4-(4-Fluoropiperidine-1-carbonyl)-6,7-dimethoxy-2-(3-methylbenzo[b]thiophen-5-yl)isoquinolin-1(2H)-one] the “potency difference between cAMP and calcium mobilization assays” value (hLPA5 [6]) was 4.9 fold, the “fold less potent than 2” value (hLPA5 [4]) was 1.5–2 fold and the “effect on CFA-induced nociceptive hypersensitivity” value ([1]; 17.8 mg/kg) was “markedly alleviated nociceptive hypersensitivity”. The “duration of effect in CFA model” value [1] was ~ 5 h, the CLint scaled at 0.75 h [7] was 48.4 mL/min/kg and the “affinity for panel receptors” value [8] was “no significant affinity for most of the receptors”. The efflux ratio at 90 min, 10 μM (P-glycoprotein (MDR1)) was under 2.5, the “Papp (B-to-A)” value (MDCK-mdr1 cells) was 30.4 10^−6 cm/s and the Papp B→A at 90 min, 10 μM [9] was 31.1 ×10⁻⁶ cm/s. For the same compound, the “LPA1–LPA4 inhibition” value (LPA1–LPA4 receptors) was under 50%.
In the case of CCCCCCCCCCCCCCCCOC[C@@H](O)COP(=O)(O)O [hexadecyl LPA 16:0, reference compound], the IC50 (LPA5 [10]) is given as 7.5 nM and the “potency difference between cAMP and calcium mobilization assays” value (hLPA5 [6]) is given as “about 6 fold”.

— article PMC10155261 (European journal of medicinal chemistry, 2022)
